# Results reported in ChEMBL document CHEMBL4431339, “1,2,3-Triazoles as Amide Bioisosteres: Discovery of a New Class of Potent HIV-1 Vif Antagonists” (J Med Chem, 2016).
# Activity calls are given as the source filed them. Unless noted, no cut-off for these calls is given here.
# Columns and labels:
# [1] = biological target: Virion infectivity factor (Human immunodeficiency virus type 1 group M subtype B (isolate NY5)(HIV-1)) (UniProt P12504); assay: Antagonist activity against HIV-1 Vif in human MT4 cells assessed as inhibition of viral infection at 50 uM measured after 16 hrs by cell-based assay; details: Human immunodeficiency virus 1
# Outline: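 Antiviral activity was measured against wild-type HIV-1 in permissive MT-4 cells as a Vif-specificity counter-screen. RN-18 was the positive control, and cells cultured without inhibitor were the negative control. "No activity" means no inhibition at 50 µM.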
# HeLa = assay: Cytotoxicity against human HeLa cells at 50 uM measured after 16 hrs by MTS assay relative to DMSO control; format: cell-based
# [2] = biological target: Virion infectivity factor (Human immunodeficiency virus type 1 group M subtype B (isolate NY5)(HIV-1)) (UniProt P12504); assay: Antagonist activity against HIV-1 Vif in human H9 cells expressing A3G assessed as inhibition of viral replication by reverse transcriptase assay relative to vehicle-treated control; format: cell-based; details: Human immunodeficiency virus 1
# Outline: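 Antiviral activity was measured against wild-type HIV-1 in non-permissive (A3G-expressing) H9 cells and reported as IC50. RN-18 was the positive control, and cells cultured without inhibitor were the negative control. Selected compounds were tested across doses, and MTS cell viability was checked in parallel at 50 µM.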
# [3] = biological target: Virion infectivity factor (Human immunodeficiency virus type 1 group M subtype B (isolate NY5)(HIV-1)) (UniProt P12504); assay: Antagonist activity against HIV-1 GFP-tagged Vif in human HEK293FT cells co-expressing HA-tagged A3G assessed as upregulation of A3G levels at 50 uM measured after 16 hrs by immunoblotting method; format: cell-based; details: Human immunodeficiency virus 1
# Outline: (§1)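 HEK293FT cells co-expressing HA-tagged A3G and either GFP-tagged Vif or Vif were incubated with or without compound (50 µM) for 16 h. Cell extracts were immunoblotted with anti-HA (A3G), anti-GFP (Vif) and anti-GAPDH antibodies. Untreated cells served as the comparison, and choline chloride was included as a negative control in the triazole series.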
# [4] = biological target: Virion infectivity factor (Human immunodeficiency virus type 1 group M subtype B (isolate NY5)(HIV-1)) (UniProt P12504); assay: Antagonist activity against HIV-1 GFP-tagged Vif in human HEK293FT cells co-expressing HA-tagged A3G assessed as downregulation of Vif expression expression at 50 uM measured after 16 hrs by immunoblotting method; format: cell-based; details: Human immunodeficiency virus 1; outline: as §1
# Chain of Virion infectivity factor (Human immunodeficiency virus type 1 group M subtype B (isolate NY5)(HIV-1)) (P12504 whole entry): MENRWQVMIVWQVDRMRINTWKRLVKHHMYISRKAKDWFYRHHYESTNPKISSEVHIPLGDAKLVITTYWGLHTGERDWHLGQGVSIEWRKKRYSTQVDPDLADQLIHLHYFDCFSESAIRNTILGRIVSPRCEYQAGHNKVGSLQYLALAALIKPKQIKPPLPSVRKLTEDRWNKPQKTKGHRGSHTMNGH
SMILES,Activity [1],further results
COc1cccc(F)c1-n1cc(-c2ccccc2Sc2ccc(N)cc2)nn1,inactive,–
COc1cccc(-n2cc(-c3ccccc3S(=O)(=O)c3ccc(C(F)(F)F)cc3)nn2)c1OC,inactive,–
COc1ccc(-n2cc(-c3ccccc3Sc3ccc([N+](=O)[O-])cc3)nn2)c(OC)c1,inactive,–
COc1ccc(-n2cc(-c3ccccc3S(=O)(=O)c3ccc([N+](=O)[O-])cc3)nn2)c(OC)c1,inactive,–
COC(=O)c1ccc(Sc2ccccc2-c2cn(-c3c(OC)cccc3OC)nn2)cc1,inactive,Activity (HeLa): Non-Toxic; inhibition [2]: Dose-dependent effect
COc1cccc(-n2cc(-c3ccccc3S(=O)(=O)c3ccc(C(=O)O)cc3)nn2)c1OC,inactive,–
COc1cccc(-n2cc(-c3ccccc3S(=O)(=O)c3ccc(N)cc3)nn2)c1OC,inactive,–
COc1cccc(F)c1-n1cc(-c2ccccc2Sc2ccc([N+](=O)[O-])cc2)nn1,inactive,–
COc1ccc(S(=O)(=O)c2ccccc2-c2cn(-c3ccccc3OC)nn2)cc1,inactive,–
COc1cccc(F)c1-n1cc(-c2ccccc2Sc2ccc(C(=O)O)cc2)nn1,inactive,–
COc1ccc(Sc2ccccc2-c2cn(-c3cc(OC)ccc3OC)nn2)cc1,inactive,–
COc1ccccc1-n1cc(-c2ccccc2S(=O)(=O)c2ccc([N+](=O)[O-])cc2)nn1,inactive,–
COC(=O)c1ccc(S(=O)(=O)c2ccccc2-c2cn(-c3ccc(OC)cc3OC)nn2)cc1,inactive,–
COc1ccccc1-n1nncc1-c1ccccc1Sc1ccc([N+](=O)[O-])cc1,–,Activity [3]: Active; Activity [4]: Active
COC(=O)c1ccc(S(=O)(=O)c2ccccc2-c2cn(-c3cccc(OC)c3OC)nn2)cc1,inactive,–
COC(=O)c1ccc(Sc2ccccc2-c2cn(-c3c(F)cccc3OC)nn2)cc1,inactive,–
COc1ccc(-n2cc(-c3ccccc3Sc3ccc(C(F)(F)F)cc3)nn2)c(OC)c1,inactive,–
COc1cccc(F)c1-n1cc(-c2ccccc2S(=O)(=O)c2ccc([N+](=O)[O-])cc2)nn1,inactive,–
COc1ccc(-n2cc(-c3ccccc3Sc3ccc(N)cc3)nn2)c(OC)c1,inactive,–
COc1ccc(-n2cc(-c3ccccc3Sc3ccc(C(=O)O)cc3)nn2)c(OC)c1,inactive,–
COC(=O)c1ccc(S(=O)(=O)c2ccccc2-c2cn(-c3ccccc3OC)nn2)cc1,inactive,–
COC(=O)c1ccc(Sc2ccccc2-c2cn(-c3ccc(OC)cc3OC)nn2)cc1,inactive,Activity (HeLa): Non-Toxic; inhibition [2]: Dose-dependent effect
COc1ccc(-n2cc(-c3ccccc3S(=O)(=O)c3ccc(C(F)(F)F)cc3)nn2)c(OC)c1,inactive,–
COc1cccc(OC)c1-n1cc(-c2ccccc2S(=O)(=O)c2ccc(C(=O)O)cc2)nn1,inactive,–

SMILES,Activity [1],further results
COC(=O)c1ccc(Sc2ccccc2-c2cn(-c3ccccc3OC)nn2)cc1,inactive,–
COc1cccc(OC)c1-n1cc(-c2ccccc2S(=O)(=O)c2ccc([N+](=O)[O-])cc2)nn1,inactive,–
COc1cccc(OC)c1-n1cc(-c2ccccc2S(=O)(=O)c2ccc(N)cc2)nn1,inactive,–
COc1cccc(OC)c1-n1cc(-c2ccccc2Sc2ccc([N+](=O)[O-])cc2)nn1,inactive,–
COc1cccc(-n2cc(-c3ccccc3Sc3ccc([N+](=O)[O-])cc3)nn2)c1OC,inactive,Activity (HeLa): Non-Toxic; inhibition [2]: Dose-dependent effect
COc1ccc(Sc2ccccc2-c2cn(-c3c(OC)cccc3OC)nn2)cc1,inactive,–
COc1cccc(F)c1-n1cc(-c2ccccc2S(=O)(=O)c2ccc(N)cc2)nn1,inactive,–
COC(=O)c1ccc(Sc2ccccc2-c2cn(-c3cccc(OC)c3OC)nn2)cc1,inactive,Activity (HeLa): Non-Toxic; inhibition [2]: Dose-dependent effect
COc1ccc(-n2cc(-c3ccccc3S(=O)(=O)c3ccc(N)cc3)nn2)c(OC)c1,inactive,–
COc1cccc(-n2cc(-c3ccccc3S(=O)(=O)c3ccc([N+](=O)[O-])cc3)nn2)c1OC,inactive,–
COc1ccccc1-n1cc(-c2ccccc2Sc2ccc(N)cc2)nn1,inactive,–
COC(=O)c1ccc(S(=O)(=O)c2ccccc2-c2cn(-c3c(F)cccc3OC)nn2)cc1,inactive,–
COc1cccc(OC)c1-n1cc(-c2ccccc2S(=O)(=O)c2ccc(C(F)(F)F)cc2)nn1,inactive,–
COc1ccc(OC)c(-n2cc(-c3ccccc3Sc3ccc(C(F)(F)F)cc3)nn2)c1,inactive,–
COc1cccc(-n2cc(-c3ccccc3Sc3ccc(C(F)(F)F)cc3)nn2)c1OC,inactive,–
COc1ccc(Sc2ccccc2-c2cn(-c3ccc(OC)cc3OC)nn2)cc1,inactive,–
COc1ccc(OC)c(-n2cc(-c3ccccc3Sc3ccc(N)cc3)nn2)c1,inactive,–
COc1ccc(OC)c(-n2cc(-c3ccccc3Sc3ccc([N+](=O)[O-])cc3)nn2)c1,inactive,Activity [3]: Active; Activity [4]: Active; Activity (HeLa): Non-Toxic; inhibition [2]: Dose-dependent effect
COc1ccc(OC)c(-n2cc(-c3ccccc3S(=O)(=O)c3ccc(C(F)(F)F)cc3)nn2)c1,inactive,–
COc1cccc(-n2cc(-c3ccccc3Sc3ccc(N)cc3)nn2)c1OC,inactive,–
COc1ccccc1-n1cc(-c2ccccc2Sc2ccc(C(=O)O)cc2)nn1,inactive,–
COc1ccccc1-n1cc(-c2ccccc2Sc2ccc(C(F)(F)F)cc2)nn1,inactive,Activity [3]: Active; Activity [4]: Active; Activity (HeLa): Non-Toxic; inhibition [2]: Dose-dependent effect
COc1ccc(S(=O)(=O)c2ccccc2-c2cn(-c3c(F)cccc3OC)nn2)cc1,inactive,–
COc1ccc(OC)c(-n2cc(-c3ccccc3S(=O)(=O)c3ccc(C(=O)O)cc3)nn2)c1,inactive,Activity [3]: Active; Activity [4]: Active

SMILES,Activity [1],further results
COc1ccc(Sc2ccccc2-c2cn(-c3cccc(OC)c3OC)nn2)cc1,inactive,–
COC(=O)c1ccc(S(=O)(=O)c2ccccc2-c2cn(-c3cc(OC)ccc3OC)nn2)cc1,inactive,–
COc1ccc(OC)c(-n2cc(-c3ccccc3S(=O)(=O)c3ccc([N+](=O)[O-])cc3)nn2)c1,inactive,Activity (HeLa): Non-Toxic; inhibition [2]: Dose-dependent effect
COc1cccc(OC)c1-n1cc(-c2ccccc2Sc2ccc(C(F)(F)F)cc2)nn1,inactive,–
COc1cccc(OC)c1-n1cc(-c2ccccc2Sc2ccc(C(=O)O)cc2)nn1,inactive,–
COc1cccc(OC)c1-n1cc(-c2ccccc2Sc2ccc(N)cc2)nn1,inactive,–
COc1ccc(Sc2ccccc2-c2cn(-c3c(F)cccc3OC)nn2)cc1,inactive,–
COc1cccc(F)c1-n1cc(-c2ccccc2S(=O)(=O)c2ccc(C(F)(F)F)cc2)nn1,inactive,–
COC(=O)c1ccc(Sc2ccccc2-c2cn(-c3cc(OC)ccc3OC)nn2)cc1,inactive,Activity [3]: Active; Activity [4]: Active
COc1cccc(F)c1-n1cc(-c2ccccc2S(=O)(=O)c2ccc(C(=O)O)cc2)nn1,inactive,–
COc1ccc(S(=O)(=O)c2ccccc2-c2cn(-c3c(OC)cccc3OC)nn2)cc1,inactive,–
COc1ccc(S(=O)(=O)c2ccccc2-c2cn(-c3cc(OC)ccc3OC)nn2)cc1,inactive,–
COc1cccc(F)c1-n1cc(-c2ccccc2Sc2ccc(C(F)(F)F)cc2)nn1,inactive,–
COc1ccccc1-n1cc(-c2ccccc2S(=O)(=O)c2ccc(C(F)(F)F)cc2)nn1,inactive,–
COc1ccccc1-c1nnc(-c2ccccc2Sc2ccc([N+](=O)[O-])cc2)o1,–,Activity [3]: Active; Activity [4]: Active
COc1ccc(Sc2ccccc2-c2cn(-c3ccccc3OC)nn2)cc1,inactive,–
COc1ccc(-n2cc(-c3ccccc3S(=O)(=O)c3ccc(C(=O)O)cc3)nn2)c(OC)c1,inactive,–
COc1ccccc1-n1cc(-c2ccccc2S(=O)(=O)c2ccc(C(=O)O)cc2)nn1,inactive,Activity [3]: Active; Activity [4]: Active
COc1ccccc1-n1cc(-c2ccccc2S(=O)(=O)c2ccc(N)cc2)nn1,inactive,Activity [3]: Active; Activity [4]: Active
COc1ccc(S(=O)(=O)c2ccccc2-c2cn(-c3cccc(OC)c3OC)nn2)cc1,inactive,–
COC(=O)c1ccc(S(=O)(=O)c2ccccc2-c2cn(-c3c(OC)cccc3OC)nn2)cc1,inactive,–
COc1ccc(OC)c(-n2cc(-c3ccccc3Sc3ccc(C(=O)O)cc3)nn2)c1,inactive,–
COc1ccc(S(=O)(=O)c2ccccc2-c2cn(-c3ccc(OC)cc3OC)nn2)cc1,inactive,–
COc1cccc(-n2cc(-c3ccccc3Sc3ccc(C(=O)O)cc3)nn2)c1OC,inactive,–
